IC50 data for 24 compounds are collected here from ChEMBL document CHEMBL1154604, “Novel hybrids from lamellarin D and combretastatin A 4 as cytotoxic agents” (Eur J Med Chem, 2010).

What all share (assay type): functional, cell-based
Assay [1] concerns A549. Nature of the assay: Antiproliferative activity against human A549 cells after 48 hrs by MTT assay. The following applies: A549, 48 h. Summed up: (§1)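 Exponentially growing cells seeded in 96-well plates, left 24 h, then exposed to compounds at given concentrations for 48 h. MTT at 2.5 mg ml^-1 added for 4 h; formazan dissolved in 10% SDS in 0.1 N HCl, absorbance at 570 nm. Viability compared with blank; IC50 (50% inhibition of viability) calculated by Bliss method.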
(In general: Tetrazolium assays rely on reduction of a dye to a coloured formazan, in cell work by metabolically active cells.)

Assay [2] deals with SGC-7901. Description: Antiproliferative activity against human SGC7901 cells after 48 hrs by MTT assay. The following applies: SGC-7901, 48 h. Summed up:
as §1

Assay [3] concerns SMMC-7721. Description: Antiproliferative activity against human SMMC7721 cells after 48 hrs by MTT assay. The following applies: SMMC-7721, 48 h. The essentials:
as §1

In assay [4] the test system is K562. Nature of the assay: Antiproliferative activity against human K562 cells after 48 hrs by MTT assay. The settings on record: K562, 48 h. Summed up: as §1
The test system of assay [5] is HCT-116. Description: Antiproliferative activity against human HCT116 cells after 48 hrs by MTT assay. The following applies: HCT-116, 48 h. The essentials: as §1

One may read the IC50 as the concentration at which inhibition is half-maximal. `COc1cc2c(cc1OC)-c1c(-c3cc(OC)c(OC)c(OC)c3)c(-c3ccc(O)c(O)c3)cn1CC2`: the IC50 in assay [1] was 99.4 µM; in assay [2], > 99.4 µM; in assay [3], 43.9 µM; in assay [4], 14.1 µM; in assay [5] it was 5.8 µM.
The corresponding values for `COc1cc2c(cc1OC(C)C)CCn1cc(-c3ccc(Cl)cc3)c(-c3cc(OC)c(OC)c(OC)c3)c1-2` are > 93.6 µM, > 93.6 µM, > 93.6 µM, > 93.6 µM and > 93.6 µM.
The like results for `COc1ccc(-c2c(-c3ccc(O)cc3)cn3c2-c2cc(OC)c(OC)cc2CC3)cc1` were, in that order, > 117 µM, > 117 µM, > 117 µM, 3.1 µM and 34.5 µM.
The corresponding values for `COc1cc2c(cc1OC(C)C)CCn1cc(-c3ccc(Br)cc3)c(-c3cc(OC)c(OC)c(OC)c3)c1-2` are > 86.4 µM, 15.4 µM, > 86.4 µM, > 86.4 µM and > 86.4 µM.
Take `COc1cc2c(cc1OC)-c1c(-c3cc(OC)c(OC)c(OC)c3)c(-c3ccc(O)cc3)cn1CC2`: the IC50 in assay [1] amounted to 23.3 µM; in assay [2] it was 22.7 µM; in assay [3], 15 µM; in assay [4], 5.3 µM; in assay [5], 13.8 µM.
The corresponding values for `COc1cc2c(cc1OC)-c1c(-c3cc(OC)c(OC)c(OC)c3)c(-c3ccc(OC)c(OC(C)C)c3)cn1CC2` are > 89.3 µM, > 89.3 µM, > 89.3 µM, > 89.3 µM and > 89.3 µM.
The like results for `COc1ccc(-c2c(-c3cc(F)ccc3OC)cn3c2-c2cc(OC)c(OC)cc2CC3)cc1` were, in that order, > 109 µM, > 109 µM, > 109 µM, > 109 µM and > 109 µM.
The corresponding values for `COc1ccc(-c2c(-c3ccc(O)c(O)c3)cn3c2-c2cc(OC)c(OC)cc2CC3)cc1OC` are > 106 µM, > 106 µM, > 106 µM, > 106 µM and > 106 µM.
As for `COc1cc2c(cc1OC(C)C)CCn1cc(-c3ccc(O)c(O)c3)c(-c3cc(OC)c(OC)c(OC)c3)c1-2`, the IC50 is > 94.1 µM in assay [1]; > 94.1 µM in assay [2]; > 94.1 µM in assay [3]; 4 µM in assay [4]; 1.4 µM in assay [5].
Consider `COc1cc2c(cc1OC)-c1c(-c3cc(OC)c(OC)c(OC)c3)c(-c3ccc(Cl)cc3)cn1CC2`, for which the IC50 in assay [1], in assay [2], in assay [3], in assay [4] and in assay [5] was > 98.8 µM each time.
Take `COc1cc(-c2c(-c3ccc(O)c(O)c3)cn3c2-c2cc(OC)c(OC(C)C)cc2CC3)ccc1OC(C)C`: the half-maximal inhibitory concentration (IC50) in assay [1] was determined as 6.7 µM; in assay [2], 11.4 µM; in assay [3], 10.9 µM; in assay [4], 2.7 µM; in assay [5] it was 0.7 µM.
The like results for `COc1ccc(-c2c(-c3ccc(OC)c(O)c3)cn3c2-c2cc(OC)c(OC)cc2CC3)cc1` were, in that order, > 109 µM, > 109 µM, > 109 µM, > 109 µM and > 109 µM.
The like results for `COc1ccc(-c2cn3c(c2-c2cc(OC)c(OC)c(OC)c2)-c2cc(OC)c(OC)cc2CC3)cc1O` were, in that order, > 96.4 µM, > 96.4 µM, > 96.4 µM, 22 µM and 3.2 µM.
Regarding `COc1ccc(-c2cn3c(c2-c2cc(OC)c(OC)c(OC)c2)-c2cc(OC)c(OC(C)C)cc2CC3)cc1O`, the IC50 in assay [1] is > 91.5 µM; in assay [2], > 91.5 µM; in assay [3], > 91.5 µM; in assay [4] it was 19.6 µM; in assay [5] it was > 91.5 µM.
As to `COc1cc2c(cc1OC(C)C)CCn1cc(-c3ccc(O)cc3)c(-c3cc(OC)c(OC)c(OC)c3)c1-2`, the IC50 in assay [1] is > 96.8 µM; in assay [2] it was > 96.8 µM; in assay [3], 46.7 µM; in assay [4] it was > 96.8 µM; in assay [5] it was > 96.8 µM.
For `COc1cc2c(cc1OC)-c1c(-c3cc(OC)c(OC)c(OC)c3)c(-c3ccc(Br)cc3)cn1CC2`, the IC50 in assay [1] is > 90.8 µM; in assay [2], 1.2 µM; in assay [3] it was 17.5 µM; in assay [4], 8.8 µM; in assay [5] it was > 90.8 µM.
Turning to `COc1ccc(-c2c(-c3cc(F)ccc3OC(C)C)cn3c2-c2cc(OC)c(OC)cc2CC3)cc1`, the IC50 in assay [1], in assay [2], in assay [3], in assay [4] and in assay [5] was > 103 µM each time.
Regarding `COc1cc(-c2c(-c3cc(OC)c(OC(C)C)cc3OS(C)(=O)=O)cn3c2-c2cc(OC)c(OC(C)C)cc2CC3)ccc1OC(C)C`, the IC50 in assay [1] is > 73.5 µM; in assay [2], > 73.5 µM; in assay [3] it was > 73.5 µM; in assay [4], 59.8 µM; in assay [5], 21 µM.
In the case of `COc1ccc(-c2c(-c3cc(OC)c(OC)cc3OS(C)(=O)=O)cn3c2-c2cc(OC)c(OC)cc2CC3)cc1OC`, the IC50 in assay [1], in assay [2], in assay [3], in assay [4] and in assay [5] was > 83.9 µM in each case.
Take `COc1cc(OS(C)(=O)=O)c(-c2cn3c(c2-c2ccc(OC(C)C)c(OC)c2)-c2cc(OC)c(OC(C)C)cc2CC3)cc1OC`: the IC50 in assay [1], in assay [2], in assay [3], in assay [4] and in assay [5] was > 76.7 µM each time.
`COc1ccc(-c2cn3c(c2-c2cc(OC)c(OC)c(OC)c2)-c2cc(OC)c(OC(C)C)cc2CC3)cc1OC(C)C`: the IC50 in assay [1] was > 85.1 µM; in assay [2], > 85.1 µM; in assay [3], > 85.1 µM; in assay [4], 83.3 µM; in assay [5], > 85.1 µM.
With `COc1cc(-c2c(-c3cc(F)ccc3OC)cn3c2-c2cc(OC)c(OC(C)C)cc2CC3)ccc1OC(C)C`, the IC50 in assay [1], in assay [2], in assay [3], in assay [4] and in assay [5] was > 91.6 µM throughout.
As for `COc1cc2c(cc1OC)-c1c(-c3cc(OC)c(OC)c(OC)c3)c(-c3cc(F)ccc3OC)cn1CC2`, the IC50 in assay [1] is > 96.2 µM; in assay [2], > 96.2 µM; in assay [3] it was > 96.2 µM; in assay [4] it was 37.1 µM; in assay [5], > 96.2 µM.
`CC(=O)O[C@H]1C(=O)[C@@]2(C)[C@H]([C@H](OC(=O)c3ccccc3)[C@]3(O)C[C@H](OC(=O)[C@H](O)[C@@H](NC(=O)c4ccccc4)c4ccccc4)C(C)=C1C3(C)C)[C@]1(OC(C)=O)CO[C@@H]1C[C@@H]2O` [PACLITAXEL] registered an IC50 in assay [2] of 3.34 µM.
